Here are results for 3 compounds from ChEMBL document CHEMBL4000168, “Carthorquinosides A and B, Quinochalcone C-Glycosides with Diverse Dimeric Skeletons from Carthamus tinctorius” (J Nat Prod, 2016).

SMILES strings stand for the structures. The source made the active and inactive calls. The rule behind the calls is not given here.

Assay [1] relates to K562. The assay is described as follows: Cytotoxicity against human K562 cells after 72 hrs by MTT assay. Particulars: K562, 72 h. In general terms: Formazan colour is commonly taken as a measure of viable cells.
The subject of assay [2] is A549. The assay can be described thus: Cytotoxicity against human A549 cells after 72 hrs by MTT assay. Particulars: A549, 72 h.
Assay [3] deals with HCT-116. The assay is described as follows: Cytotoxicity against human HCT116 cells after 72 hrs by MTT assay. Particulars: HCT-116, 72 h.
For assay [4], the system named is HeLa. The assay can be described thus: Cytotoxicity against human HeLa cells after 72 hrs by MTT assay.
Assay [5] deals with HepG2. The assay is described as follows: Cytotoxicity against human HepG2 cells after 72 hrs by MTT assay. To be noted: HepG2, 72 h.
Assay [6] has as its system HUVEC. The assay can be described thus: Antiinflammatory activity in HUVEC assessed as downregulation of LPS-induced IL6 mRNA expression at 0.8 to 100 uM by qRT-PCR method. It is filed as functional, cell-based. To be noted: Homo sapiens. The essentials: (§1)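 HUVEC cells grown in DMEM with 10% FBS, streptomycin and penicillin, at 37 °C in humidified 5% CO2. Drug groups received 0.8, 4, 20 or 100 μM drug plus 10 μg/mL LPS. Model group got medium plus LPS, controls got medium only, n = 3 per group. Cells harvested after varying times for cytokine mRNA measurement. Mean ± SD of three independent experiments.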

Assay [7] deals with HUVEC. The assay is described as follows: Antiinflammatory activity in LPS stimulated HUVEC assessed as upregulation of IL10 mRNA expression at 0.8 to 100 uM by qRT-PCR method. It is filed as functional, cell-based. To be noted: Homo sapiens. The essentials: as §1
(Quantitative PCR measures a nucleic acid by following its amplification.)

For assay [8], the system named is HUVEC. The assay can be described thus: Antiinflammatory activity in HUVEC assessed as downregulation of LPS-induced IL1 mRNA expression at 0.8 to 100 uM by qRT-PCR method. It is filed as functional, cell-based. To be noted: Homo sapiens. Put shortly: as §1
Assay [9] is filed under the species Bos taurus. The assay can be described thus: Inhibition of calf thymus topoisomerase 1 assessed as decrease in relaxation of supercoiled pBR322 DNA at 100 uM after 30 mins by agarose gel electrophoresis. Put shortly:
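Calf-thymus topoisomerase I relaxation of negatively supercoiled pBR322. Supercoiled and relaxed DNA bands resolved. Test concentration 100 μM. Hydroxycamptothecine served as positive control.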

The subject of assay [10] is HUVEC. The assay can be described thus: Antiinflammatory activity in HUVEC assessed as downregulation of LPS-induced IFN-gamma mRNA expression at 0.8 to 100 uM by qRT-PCR method. It is filed as functional, cell-based. Particulars: Homo sapiens. Put shortly:
as §1

The IC50 is the concentration at which inhibition is half-maximal. For `CC(=O)O[C@H]1C(=O)[C@@]2(C)[C@H]([C@H](OC(=O)c3ccccc3)[C@]3(O)C[C@H](OC(=O)[C@H](O)[C@@H](NC(=O)c4ccccc4)c4ccccc4)C(C)=C1C3(C)C)[C@]1(OC(C)=O)CO[C@@H]1C[C@@H]2O` [PACLITAXEL], the IC50 in [1] was found to be 2.7 µM; in assay [2], 5.5 µM; in assay [3], 3.3 µM; in assay [4], 1.7 µM; in assay [5], 6.7 µM.
On to `O=C(/C=C/c1ccc(O)cc1)C1=C(O)C(Cc2c(O)c(O[C@@H]3O[C@H](CO)[C@@H](O)[C@H](O)[C@H]3O)c(O)c3c(=O)c(O[C@@H]4O[C@H](CO)[C@@H](O)[C@H](O)[C@H]4O)c(-c4ccc(O)cc4)oc23)=C(O)[C@@](O)(C2O[C@H](CO)[C@@H](O)[C@H](O)[C@H]2O)C1=O` (stereo partly drawn), for which the result in assay [6] and in assay [8] was Active. For the same compound, in assay [7], the Activity entry was “Dose-dependent effect”.
For the compound `O=C(/C=C/c1ccc(O)cc1)C1=C(O)C(C2C3=C(O)[C@@](O)(C4O[C@H](CO)[C@@H](O)[C@H](O)[C@H]4O)C(=O)C(C(=O)/C=C/c4ccc(O)cc4)=C3O[C@@H]2[C@@H](O)[C@H](O)[C@H](O)CO)=C(O)[C@@](O)(C2O[C@H](CO)[C@@H](O)[C@H](O)[C@H]2O)C1=O` (stereo partly drawn), in [9], the inhibition entry is “Active”. The Activity result in assay [6], in assay [7], in assay [10] and in [8] was “Dose-dependent effect” each time.
